For assay [1], the target named is T1, ∼130 kDa band (XlnD, β-xylosidase) (Aspergillus niger, UniProt O00089).
T1 sequence (O00089 27-804): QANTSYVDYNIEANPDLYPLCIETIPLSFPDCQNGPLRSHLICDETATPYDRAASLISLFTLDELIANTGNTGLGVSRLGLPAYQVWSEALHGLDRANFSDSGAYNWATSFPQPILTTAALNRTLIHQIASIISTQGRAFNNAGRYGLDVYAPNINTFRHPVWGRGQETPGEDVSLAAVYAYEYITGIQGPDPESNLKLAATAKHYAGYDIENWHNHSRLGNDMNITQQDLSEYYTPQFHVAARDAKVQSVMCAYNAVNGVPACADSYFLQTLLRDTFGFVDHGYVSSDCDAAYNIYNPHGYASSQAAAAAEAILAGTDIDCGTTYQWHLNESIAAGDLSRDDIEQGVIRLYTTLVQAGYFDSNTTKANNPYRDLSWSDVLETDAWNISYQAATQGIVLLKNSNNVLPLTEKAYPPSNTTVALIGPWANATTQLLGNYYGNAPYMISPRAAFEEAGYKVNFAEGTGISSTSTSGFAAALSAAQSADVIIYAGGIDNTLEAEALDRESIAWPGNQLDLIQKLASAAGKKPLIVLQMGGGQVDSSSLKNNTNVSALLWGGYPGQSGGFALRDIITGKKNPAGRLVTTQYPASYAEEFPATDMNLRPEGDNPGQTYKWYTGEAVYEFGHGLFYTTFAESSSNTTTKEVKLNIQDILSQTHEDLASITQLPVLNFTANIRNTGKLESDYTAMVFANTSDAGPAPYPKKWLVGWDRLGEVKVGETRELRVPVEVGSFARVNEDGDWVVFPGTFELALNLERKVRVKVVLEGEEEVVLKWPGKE
Nature of the assay: ABP labeling of secretomes and competition by inhibitors. Type of assay: binding, A. niger. Summed up: (§1)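 A. niger N402 was grown in minimal medium with 50 mM (0.75% w/v) xylose or 1% w/v beechwood xylan as sole carbon source. Secretomes were sampled at days 1–9, brought to pH 4.5 with phosphate/citrate buffer and labeled unconcentrated with Cy5 ABPs. In competition runs, secretome was preincubated with competitor (e.g. 100 μM aziridine) before ABP. Bands were read by SDS-PAGE fluorescence scan.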

The target of the next assay is T2, ASPACDRAFT_127619 (Aspergillus aculeatus, UniProt A0A1L9WG58).
T2 sequence (A0A1L9WG58 23-338): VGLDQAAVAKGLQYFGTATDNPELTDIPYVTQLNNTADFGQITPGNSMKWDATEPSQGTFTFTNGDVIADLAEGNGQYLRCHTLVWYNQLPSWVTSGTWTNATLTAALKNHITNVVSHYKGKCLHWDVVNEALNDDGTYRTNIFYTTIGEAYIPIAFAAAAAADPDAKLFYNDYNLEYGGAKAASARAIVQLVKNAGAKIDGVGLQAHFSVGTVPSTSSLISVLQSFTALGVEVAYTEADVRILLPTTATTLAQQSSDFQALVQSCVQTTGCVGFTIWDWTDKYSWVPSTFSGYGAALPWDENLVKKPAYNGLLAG
In words: Competitive ABP labeling by 8 against substrates, recombinant enzyme. Type of assay: binding, A. aculeatus. Summed up: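 Labeling of recombinant GH10 xylanase used 100 nM xylobiose Cy5 ABP for 10 min at room temperature, with competing substrates (e.g. polysaccharides) added. Loss of in-gel fluorescence with competitor concentration gave IC50. Assays were also repeated at 20 min, 37 °C, 1 μM ABP. Three or four technical replicates.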

Assay [2] deals with ∼30 kDa band (XlnC, β-xylanase) (Aspergillus niger, UniProt C5J411). Nature of the assay: ABP labeling of secretomes and competition by inhibitors. The class given is binding, A. niger. The settings on record: xylan-induced secretome preincubated with competitor, then ABP 8. An outline of the steps:
as §1

As to `OC[C@@H]1[C@@H](O)[C@H](O)[C@@H](O)[C@@H]2N[C@H]12` [Compound 23, cyclophellitol aziridine], in assay [1] (preincubation with 100 μM competitor), the “competition of ∼130 kDa band labeling by 8” value is listed as “some loss of intensity”.

A word on the IC50: it is the midpoint of a concentration-inhibition curve. For the compound `Cc1cc(=O)oc2cc(O[C@@H]3OC[C@@H](O[C@@H]4OC[C@@H](O)[C@H](O)[C@H]4O)[C@H](O)[C@H]3O)ccc12` [4MU-β-D-xylobioside], the IC50 at ASPACDRAFT_127619 came out at 204 µM.

Regarding `OC[C@@H]1[C@@H](O)[C@H](O)[C@@H](O)[C@@H]2O[C@H]12` [Compound 22, cyclophellitol], the “competition of ∼130 kDa band labeling by 8” value in assay [1] (xylan-induced secretome preincubated with competitor, then ABP 8) is on record as “No labeling inhibition”. In addition, the “competition of ∼30 kDa band labeling by 8” value in assay [2] is “No labeling inhibition”.

Source of the values: publication PMC6598175 (ACS Central Science, 2019).
